# Laboratory results: PubChem BioAssay
# A number with no mark means an inactive call. Records with an inconclusive call do not appear. Activity calls are given as the source filed them.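 Rule for the calls, unless noted: active = inhibition over a set limit, the all-compound mean plus 3 SD, in both replicate runs; inconclusive = over that limit in just one replicate run; inactive = at or under that limit in both runs.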
# Columns and labels:
# [1] = OD615 S. cerevisiae growth inhibition, permissive medium, pilot counter-assay, permissive growth control for S. cerevisiae lifespan shortening project (AID 705;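 active = growth inhibition above 25% in both replicates, a cutoff set 3 SD above the mean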); details: OD615, 24 h, at 10 µM, hits give high values
# How it was run: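 assay system = Saccharomyces cerevisiae strain carrying genetically modified DeaD replicative-lifespan system | technique = absorbance (optical density) at 615 nm | buffer or medium = permissive raffinose/galactose medium | timing = cells pre-grown 4 h, then 24 h compound exposure, 30 °C humidified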
# [2] = Restrictive medium S. cerevisiae growth inhibition, OD615, pilot screen of yeast lifespan reduction project, restrictive growth control (AID 706;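 active = growth inhibition above a set limit, 3 SD over mean compound inhibition, in both replicates, cut at about 43% in these data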;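 note: modified DeaD lifespan yeast strain shifted to restrictive glucose medium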); details: OD615, 48 h, at 10 µM, hits give high values
# How it was run: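 System: modified S. cerevisiae. Buffer or medium: CSMM-D glucose medium. Incubation: 4 h pre-growth plus 48 h compound exposure, 30 °C. Detection: absorbance (optical density) measured at 615 nm.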
# [3] = viability gain of MRP-1-high H69AR cells under doxorubicin, pilot screen, MRP-1 activator project, CellTiter-Glo, duplicate (AID 807;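 active = viability increase at or above a cutoff of the median across tested compounds plus 3 SD, cut at about 8.5% in these data, passing the limit was not always enough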;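 note: compound pretreatment 18-22 h then 72 h combined with doxorubicin; 0% = doxorubicin alone and 100% = vehicle without doxorubicin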); details: H69AR viability with doxorubicin, CellTiter-Glo luminescence; at 10 µM; hits give high values
# [4] = growth suppression of beta-catenin knockout HCT116, pilot screen, human colon tumor cells (AID 823;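 active = cell viability at or below a set limit in both duplicate runs, the limit being the all-compound median minus 4 SD, cut at about 23% in these data, passing the limit was not always enough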;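 note: 0% = wells killed by 20 µM Hyamine and 100% = untreated DMSO cell wells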); details: CellTiter-Glo, 60 h, at 10 µM, hits give low values
# [5] = growth suppression of PTEN-deleted HCT116, pilot screen, cell-based, HCT116 clonal line, CellTiter-Glo (AID 824;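 active = viability at or below 27.92% in each of two runs, the all-compound median minus 4 SD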;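 note: 0% = 20 µM Hyamine control and 100% = vehicle cell control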); details: 60 h, at 10 µM, hits give low values
# [6] = inhibitors of the yeast RAM network, pilot screen, dse1pr::URA3 reporter, 5-FOA selection (AID 869);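 note: 0% = DMSO wells with no growth and 100% = 10 µM 1-NA-PP1 with full growth; RAM network block rescues cells from 5-FOA so hits raise OD615 growth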; details: S. cerevisiae dse1pr::URA3 5-FOA growth, OD615, 2 d; at 10 µM; hits give high values; strain carries analog-sensitive mutant Cbk1 kinase
# [7] = RAM signaling pathway blockade in yeast – S. cerevisiae, Pdr1DBD-CYC8 efflux-inhibited sensitized strain, primary screen (AID 1298;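 active = RAM network inhibition above 8.4% in each of two replicates, 3 SD over the compound average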;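 note: 0% = DMSO untreated cells without growth and 100% = 10 µM 1-NA-PP1 full growth; higher means more yeast growth rescued from 5-FOA killing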); details: S. cerevisiae cbk1-as DSE1-URA3 strain, 5-FOA growth OD615, 2 d; at 50 µM; hits give high values
SMILES,growth inhibition [1],growth inhibition [2],viability increase [3],viability [4],viability [5],inhibition [6],RAM network inhibition [7]
O=C(NCc1ccco1)c1cc(S(=O)(=O)N2CCOCC2)ccc1Cl,-8.68%,-8.34%,-3.24%,86.2%,95.2%,3.05%,1.96%
CCC(CC)C(=O)Nc1cc(=O)n(C)c(=O)n1C,-3.07%,8.82%,-0.82%,92.8%,87.4%,0.18%,-2.19%
COc1ccc(S(=O)(=O)Nc2ccc3c(c2)OCO3)cc1C(=O)O,-4.6%,-5.47%,-1.95%,93.5%,94.5%,0.425%,3.99%
S=c1[nH]nc(CSc2nc3ccccc3s2)o1,-1.19%,16.7%,-4.34%,93.8%,99.1%,0.95%,0.83%
Cc1noc(NS(=O)(=O)c2ccc(NC(=O)CSc3ncccn3)cc2)c1C,-3.47%,-2.18%,-0.58%,109%,95.2%,0.615%,1.94%
O=C(O)CC(NC(=O)OCc1ccccc1)c1ccccc1 (stereo not drawn),2.56%,-5.79%,-1.78%,91.7%,96.5%,1.17%,-0.33%
CCOC(=O)CN1Cc2cccc(C(=O)O)c2C1=O,-13.8%,-18.1%,-0.75%,95.6%,96.3%,0.535%,1.31%
N#Cc1nc(-c2ccc(F)cc2)oc1NCc1ccccc1,-11.9%,2.85%,0.89%,105%,95.7%,1.36%,1.07%
CCCC(=O)c1cc(F)c(N2CCN(S(=O)(=O)c3ccccc3)CC2)cc1C,-7.04%,-27.6%,1.53%,90.3%,88.5%,3.01%,3.18%
COc1ccc(C(=O)N2CCC(C(=O)Nc3cccc(C)c3)CC2)cc1OC,-0.875%,-15.3%,-2.37%,106%,96.7%,0.29%,2.75%
CC(=O)c1ccc(NC(=O)CSC(C)C)cc1,-0.135%,-18.6%,-0.64%,102%,97.9%,1.36%,0.37%
Cc1nnc(SCCn2c(N(C)Cc3ccccc3)nc3c2c(=O)[nH]c(=O)n3C)s1,-9.54%,-5.15%,-3.65%,99.8%,97.5%,2.33%,5.64%
[O-]/[N+](=C\c1ccc(OC(F)F)cc1)c1ccccc1,-1.07%,2.88%,-5.13%,88.1%,93.7%,1.19%,1.08%
O=C(Cn1nc(Cc2cccnc2)c2ccccc2c1=O)NCCCN1CCCC1=O,3.02%,-5.47%,-0.8%,103%,97.3%,0.75%,0.25%
Cc1onc(-c2ccccc2Cl)c1C(=O)Nc1ccc(S(=O)(=O)N2CCCC2)cc1,0.03%,9.99%,-2.15%,86.3%,81.2%,1.72%,4.75%
COc1ccc(S(=O)(=O)N2CCC(C(=O)N3CCOCC3)CC2)cc1OC,-15.4%,-6.63%,-0.87%,91.5%,94.8%,0.825%,2.43%
COc1ccc(CNC(=O)CS(=O)Cc2nc(-c3ccc(C)cc3)oc2C)cc1 (stereo not drawn),-5.34%,0.735%,-2.44%,86.9%,93.4%,1.39%,5.95%
O=C1C(Cl)=C(N2CCCCCC2)C(=O)N1c1ccccc1,-12.4%,-16.4%,-0.88%,91.3%,93.2%,0.8%,3.09%
CC(=O)Nc1ccc(S(=O)(=O)N2CCN(CCC#N)CC2)cc1,-4.55%,6.44%,0.85%,111%,97.1%,1.86%,0.19%
Oc1cc(Cc2ccccc2)cnc1CN1CCCCC1,-10.9%,2.06%,-1%,95.6%,98%,0.305%,3.35%
COc1ccc(N2CCN(S(=O)(=O)c3ccc(OC)cc3)CC2)cc1,-4.01%,3.09%,-5.5%,99.3%,106%,0.885%,3.84%
Cc1occc1C(=O)NCc1cccs1,-6.07%,-2.95%,-1.27%,91%,95.9%,0.455%,-0.16%
COc1cccc2sc(Nc3nnc(-c4ccccc4Cl)o3)nc12,-29.8%,-13.7%,-4.31%,15.4% (active),18.8% (active),1.1%,1.26%
COc1ccccc1S(=O)(=O)Cc1ccc(C(=O)N2CCCC2)o1,-3.58%,-4.36%,-1.51%,108%,101%,0.935%,0.94%
Cc1ccc(Cl)cc1N1CCN(C(=O)C2CCC(=O)N2C(C)C)CC1 (stereo not drawn),-2.15%,-5.95%,2.45%,93.6%,85.8%,-0.505%,5.7%

SMILES,growth inhibition [1],growth inhibition [2],viability increase [3],viability [4],viability [5],inhibition [6],RAM network inhibition [7]
Cc1sc2nc(CSc3nnc(Cc4cccs4)n3C3CCCCC3)[nH]c(=O)c2c1C,10.9%,27.6%,3.27%,92.8%,90%,3.25%,4.25%
O=C(COc1ccc(Cl)cc1)Nc1nnc(-c2ccc3c(c2)CCCC3)o1,-12.6%,-12.9%,-1.94%,101%,96.5%,3.45%,1.21%
COc1ccccc1CNC(=O)c1cnc2sccn2c1=O,-5.31%,-12.4%,-2.45%,107%,90.3%,2.37%,2.72%
CCCCNC(=O)CCCn1c(=O)[nH]c2ccc(Br)cc2c1=O,-13%,-18%,-0.78%,97.9%,92.7%,0.635%,1.08%
c1csc(CCNc2ncnc3sc4c(c23)CCC4)c1,-5.19%,13.9%,-5.93%,39.9%,50.1%,0.385%,-0.9%
COc1cccc(NC(=O)Cn2cc3c(n2)CCCCC3)c1,-10%,-7.44%,0.07%,98.2%,92%,1.66%,6.31%
O=C(O)CC(CNS(=O)(=O)c1ccccc1)c1ccccc1 (stereo not drawn),-1.83%,1.5%,0.76%,100%,98.6%,1.54%,-0.36%
CSc1nnc2n(-c3ccc(C)cc3)c(=O)c3c4c(sc3n12)COC(C(C)C)C4 (stereo not drawn),-18.2%,-3.12%,-4.07%,37.3%,31.6%,-0.285%,7.91%
COc1cccc(CNC(=O)c2cc3ccccn3n2)c1,-1.27%,-6.35%,-2.27%,106%,96.8%,1.33%,-0.11%
Cc1cccc(C)c1OCC(O)Cn1ccnc1C (stereo not drawn),1.01%,0.215%,-1.6%,81.1%,84.7%,1.08%,-0.1%
COc1ccc2oc(C(=O)CCC(=O)O)c(N)c2c1,-12.2%,8.27%,-0.43%,93.3%,92.5%,1.98%,1.31%
COc1ccc(-n2c(Cc3cccn3C)nnc2SCC(=O)Nc2ccc3c(c2)OCCO3)cc1,4.97%,8.29%,-1.74%,103%,94.6%,1.61%,6.11%
COC(=O)CN1C(=O)C(O)(CC(=O)c2cccc(Br)c2)c2ccccc21 (stereo not drawn),-6.81%,-10.7%,-4.39%,90.9%,86.9%,1.2%,2.42%
COc1ccc(OCc2nnc(SCC(=O)O)n2N)cc1,-6.54%,5.32%,1.25%,106%,94.8%,0.66%,-2.27%
CCCN(CCC)C(=O)CCS(=O)(=O)c1cccc2nsnc12,-9.5%,-18.6%,-1.95%,96.3%,98.2%,1.15%,2.25%
COc1ccc(N(C)C(=O)c2ccc3snnc3c2)cc1,4.09%,-8.11%,-1.56%,105%,94.3%,2.6%,0.05%
Cc1ccc2oc(=O)c3cnn(CC(=O)Nc4ccccc4N4CCN(C)CC4)c3c2c1,0.52%,-25.3%,-6.16%,8.9% (active),6.03% (active),-0.415%,-0.65%
CC(C)=C(NC(=O)c1ccccc1)C(=O)NCCCC(=O)O,-7.54%,-18.8%,-0.03%,100%,103%,1.5%,2.34%
O=C(COC(=O)c1cnccn1)c1ccc2c(c1)CCCC2,-11.3%,-17.1%,-1.19%,91.9%,88.6%,1.32%,1.14%
COc1cc(C2C(C(=O)c3ccco3)=C(O)C(=O)N2Cc2cccnc2)cc(OC)c1OC (stereo not drawn),2.67%,-4.03%,-3.86%,102%,96.8%,1.64%,4.97%
O=C(NCc1cccnc1)c1cccc(S(=O)(=O)N2CCOCC2)c1,-7.59%,1.51%,0.32%,103%,101%,1.6%,0.62%
CC(C)Sc1nnc(Cn2c(=O)sc3ccccc32)n1-c1ccccc1,1.75%,-10.2%,-0.05%,87.1%,86.5%,-0.63%,5.84%
CCCC(=O)NCCCc1nc2ccccc2n1C(C)C,-18.1%,-23.6%,1.18%,102%,96.2%,1.66%,3.95%
CCc1ccc(C2CC(c3ccc(C)cc3)n3nc(N)nc3N2)cc1 (stereo not drawn),5.21%,24.1%,0.11%,101%,107%,1.35%,8.9%
